Source: PubChem BioAssay (several laboratories)
eIF4E 4G PPI = eIF4E–eIF4G protein interaction inhibitors, primary screen, biochemical, uHTS, TR-FRET, eIF4GI fragment; Eukaryotic translation initiation factor 4E (Mus musculus) + Eukaryotic translation …; TR-FRET eIF4E-eIF4GI(517-606) binding, 2 h; inhibition, % at 21.7 µM; actives 0.37% (n = 220,000); AID 782, 2007;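 further: 0% = full FRET control wells and 100% = background wells lacking eIF4GI fragment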
Wee1 stabilizer = Wee1 degradation inhibitors, primary screen, cell-based, HeLa, Wee1K328M-luciferase, luminescence; Wee1-like protein kinase (Homo sapiens), P30291; HeLa Luc-Wee1K328M stability; 100% = proteasome inhibitor MG132 effect; reporter increase, % at 5 µM; actives 1.2% (n = 220,000); AID 1321, 2008;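 active means activation above the mean of all tested compounds plus 3 SD, set per screening run, cut at about 8.8% in these data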;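 further: cells exposed to compound for 20 h before luminescence read; 0% = DMSO alone and 100% = MG132 at 30 µM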
14-3-3 Bad inh = inhibitors of 14-3-3 zeta/Bad binding, primary screen, biochemical, TR-FRET, bovine 14-3-3 zeta | 14-3-3 protein zeta/delta (Bos taurus), P63103 | TR-FRET 14-3-3zeta/Dy647-pBad peptide displacement, 1 h | inhibition, % at 21.7 µM | actives 0.71% (n = 220,000);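 active means inhibition above about 70%, limit read from the data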;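 further: 0% = full 14-3-3 plus peptide FRET controls and 100% = background without 14-3-3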
Target sequence (P63103 whole entry, looked up): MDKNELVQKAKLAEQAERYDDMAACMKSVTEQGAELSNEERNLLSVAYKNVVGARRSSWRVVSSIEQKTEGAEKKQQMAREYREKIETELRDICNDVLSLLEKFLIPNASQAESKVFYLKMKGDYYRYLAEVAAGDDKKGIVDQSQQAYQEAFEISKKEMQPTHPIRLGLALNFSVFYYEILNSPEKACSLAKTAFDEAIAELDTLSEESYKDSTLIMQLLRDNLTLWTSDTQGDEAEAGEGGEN
NCF1 inh = p47phox/p22phox peptide binding inhibitors, primary screen, biochemical, uHTS, NADPH oxidase regulatory subunit; AID 1274, 2008; fluorescence polarization, 2 h; inhibition, % at 24.7 µM; Neutrophil cytosol factor 1 (Homo sapiens), P14598; actives 0.53% (n = 220,000);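 further: 0% = p47phox with labelled peptide and 100% = labelled peptide alone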
RBBP9 inh = human RBBP9 inhibitors, primary screen, biochemical, fluorescence polarization, FP-Rh probe, HTS. Serine hydrolase RBBP9 (Homo sapiens), O75884. recombinant RBBP9. AID 1515, 2009. inhibition, % at 7.94 µM. actives 0.2% (n = 220,000);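 active means inhibition above the campaign mean of all tested compounds plus 3 SD, cut at about 14% in these data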;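 further: plate controls were DMSO wells with RBBP9 for no effect and wells lacking RBBP9 protein for full effect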
Target sequence (O75884 whole entry, looked up): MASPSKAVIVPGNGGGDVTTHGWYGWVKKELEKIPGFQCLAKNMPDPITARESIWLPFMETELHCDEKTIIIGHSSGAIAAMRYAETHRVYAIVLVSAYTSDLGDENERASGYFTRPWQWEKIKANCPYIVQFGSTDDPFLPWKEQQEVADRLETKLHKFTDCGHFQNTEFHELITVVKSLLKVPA
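Measured by: FP readout at 525/598 nm; material: recombinant human RBBP9; also added: Serine-hydrolase probe FP-Rh, 375 nM pre-mixing; medium: Tris buffer pH 8.0, NaCl, Pluronic; replication: one well per compound; doses: one concentration, 7.94 µM nominal, 0.794% DMSO; timing: preincubation 30 min plus labeling 45 min at 25 °C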
* marks the source's active call; other numbers are inactive results; [ ] = another dose, or the depositor's remark. Hits are enriched below; roughly 2.8% of the tested compounds scored in any of these assays.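 How the source made its calls, unless noted: active means inhibition above about 30% (limit read from the data); inactive means the rest.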

Results for Cc1cccn2cc(-c3ccc(Cl)cc3)nc12 ?
eIF4E 4G PPI: 3.5; Wee1 stabilizer: 1.5; 14-3-3 Bad inh: 2.5; NCF1 inh: 1.7; RBBP9 inh: -3.0

What do the screens show for `O=C(NCCc1ccccc1)C(=O)NCC1OCCN1S(=O)(=O)c1ccc([N+](=O)[O-])cc1` (stereo unspecified)?
eIF4E 4G PPI: 2.2; Wee1 stabilizer: 0.8; 14-3-3 Bad inh: 0.3; NCF1 inh: 0.4; RBBP9 inh: 3.3

Results for CCOc1ccc(-c2nc(=S)[nH][nH]2)cc1 ?
eIF4E 4G PPI: 52.0*; Wee1 stabilizer: -1.2; 14-3-3 Bad inh: -3.7; NCF1 inh: 2.5; RBBP9 inh: 1.9

What do the screens show for `CC1(C)COC(c2ccc(F)c([N+](=O)[O-])c2)=N1`?
eIF4E 4G PPI: -0.2; Wee1 stabilizer: 0.9; 14-3-3 Bad inh: -2.4; NCF1 inh: -0.2; RBBP9 inh: -0.9

What do the screens show for `O=C(N/N=C/c1cc2cc3c(cc2nc1Cl)OCO3)c1ccncc1`?
eIF4E 4G PPI: -2.8; Wee1 stabilizer: 8.5; 14-3-3 Bad inh: 4.5; NCF1 inh: -11.0; RBBP9 inh: 4.7

Results for Cc1cccc(C)c1NC(=S)N1CC(C)OC(C)C1 (stereo unspecified) ?
eIF4E 4G PPI: 2.6; Wee1 stabilizer: -0.2; 14-3-3 Bad inh: 0.8; NCF1 inh: -5.8; RBBP9 inh: -4.9

How did Clc1ccc(N=c2ssnc2Cl)cc1 do in these assays?
eIF4E 4G PPI: 30.7*[fluorescence artefact?]; Wee1 stabilizer: 1.6; 14-3-3 Bad inh: 43.7; NCF1 inh: 27.7; RBBP9 inh: -4.4

Results for CCOC(=O)/C=C/C(=O)Nc1ccc(S(=O)(=O)N(C)c2ccccc2)cc1 ?
eIF4E 4G PPI: 6.0; Wee1 stabilizer: 10.1*; 14-3-3 Bad inh: -0.8; NCF1 inh: -17.3; RBBP9 inh: -9.3

What do the screens show for `CC(C)CNC(=O)c1cccc(NC(=O)Cc2ccc(Cl)cc2)c1`?
eIF4E 4G PPI: 13.0; Wee1 stabilizer: 1.8; 14-3-3 Bad inh: -4.6; NCF1 inh: -0.5; RBBP9 inh: 4.3

How did NCCCC[C@@H]1NC(=O)c2cc([N+](=O)[O-])cc(I)c2SC[C@@H](C(N)=O)NC(=O)[C@H](Cc2ccc(O)cc2)NC1=O do in these assays?
eIF4E 4G PPI: 2.2; Wee1 stabilizer: -4.2; 14-3-3 Bad inh: 71.8*[fluorescence artefact?]; NCF1 inh: -5.1; RBBP9 inh: -8.2

Results for COc1ccc(-c2c(C)n([O-])c3c([n+]2=O)CCCC3)cc1 ?
eIF4E 4G PPI: 2.1; Wee1 stabilizer: -0.9; 14-3-3 Bad inh: -7.0; NCF1 inh: -8.9; RBBP9 inh: 2.4

How did CC1=C(C(=O)Nc2ccccn2)C(c2ccc(Cl)cc2)NC(=S)N1 (stereo unspecified) do in these assays?
eIF4E 4G PPI: -1.0; Wee1 stabilizer: 9.9*; 14-3-3 Bad inh: -20.8; NCF1 inh: -7.0; RBBP9 inh: -6.7

What do the screens show for `COCC(=O)Oc1c(Sc2ccccc2[N+](=O)[O-])c(C)nn1C(C)(C)C`?
eIF4E 4G PPI: 41.2*; Wee1 stabilizer: -2.7; 14-3-3 Bad inh: 42.3; NCF1 inh: 6.9; RBBP9 inh: -2.5

How did O=C(CSc1nnc(NCc2ccccc2)s1)NC1CCS(=O)(=O)C1 (stereo unspecified) do in these assays?
eIF4E 4G PPI: -3.1; Wee1 stabilizer: -2.1; 14-3-3 Bad inh: -6.6; NCF1 inh: -6.0; RBBP9 inh: -3.2

Results for O=[N+]([O-])c1cccn2cc(-c3ccc(Br)cc3)nc12 ?
eIF4E 4G PPI: 2.3; Wee1 stabilizer: 9.8*; 14-3-3 Bad inh: 4.5; NCF1 inh: -7.5; RBBP9 inh: 0.0

What do the screens show for `Cc1ccccc1C(=O)Nc1ccc(N2CCCC2)cc1`?
eIF4E 4G PPI: 14.7; Wee1 stabilizer: 10.4*; 14-3-3 Bad inh: -2.6; NCF1 inh: 6.9; RBBP9 inh: -3.4

How did CCOC(=O)Cn1c(=NC(=O)c2sc3ccccc3c2Cl)sc2cc(S(N)(=O)=O)ccc21 do in these assays?
eIF4E 4G PPI: 12.6; Wee1 stabilizer: 0.6; 14-3-3 Bad inh: 79.2*[fluorescence artefact?]; NCF1 inh: 11.1; RBBP9 inh: -16.9

How did CCc1ccc(OCC(=O)Nc2ccc(N3CCN(S(C)(=O)=O)CC3)cc2)cc1 do in these assays?
eIF4E 4G PPI: 1.1; Wee1 stabilizer: -3.0; 14-3-3 Bad inh: -1.5; RBBP9 inh: -5.8
